Experimental findings from PubChem BioAssay AID1496 (Sanford-Burnham Center for Chemical Genomics, 2009) are described below.

The whole screen tested about 220,000 compounds, of which about 990 (0.45%) were called active. For the sample, actives were picked, then their nearest neighbours and some compounds at random. A number with no mark means an inactive call.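 The calls were made as follows: active = inhibition over about 50% at 20 µM in the single-dose screen (limit read from the data); inactive = the rest.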

Runt-related transcription factor 1 (Homo sapiens) + Core-binding factor subunit beta (Homo sapiens), sequence (Q01196 whole entry, looked up, the tested form may be a part): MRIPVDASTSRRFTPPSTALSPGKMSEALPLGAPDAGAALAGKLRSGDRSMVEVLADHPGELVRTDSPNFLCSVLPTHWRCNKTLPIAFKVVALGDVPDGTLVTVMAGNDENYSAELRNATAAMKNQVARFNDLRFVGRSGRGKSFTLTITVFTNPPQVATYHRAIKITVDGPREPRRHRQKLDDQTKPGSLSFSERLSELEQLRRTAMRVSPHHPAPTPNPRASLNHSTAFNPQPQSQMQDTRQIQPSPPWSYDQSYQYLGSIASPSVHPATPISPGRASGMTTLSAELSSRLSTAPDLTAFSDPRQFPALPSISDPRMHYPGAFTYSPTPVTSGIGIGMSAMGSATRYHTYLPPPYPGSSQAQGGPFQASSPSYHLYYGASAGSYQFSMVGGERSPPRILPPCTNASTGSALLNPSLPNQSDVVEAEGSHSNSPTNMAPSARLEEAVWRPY
Runt-related transcription factor 1 (Homo sapiens) + Core-binding factor subunit beta (Homo sapiens), sequence (Q13951 whole entry, looked up, the tested form may be a part): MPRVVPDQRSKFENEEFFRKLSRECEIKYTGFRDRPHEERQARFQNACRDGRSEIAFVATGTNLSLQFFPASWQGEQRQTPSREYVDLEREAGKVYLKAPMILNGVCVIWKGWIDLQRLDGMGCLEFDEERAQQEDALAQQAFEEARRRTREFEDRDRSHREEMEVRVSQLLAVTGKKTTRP

The target of this assay is Runt-related transcription factor 1 (Homo sapiens) + Core-binding factor subunit beta (Homo sapiens) (UniProt Q01196+Q13951). Put plainly: inhibitors of RUNX1 Runt–CBFb binding, primary screen, biochemical, FRET, Cerulean-Runt, Venus-CBFb, uHTS (AID 1496).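 Also: 0% = DMSO wells and 100% = excess unlabeled CBFb competitor control.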 The note with it: Cerulean-Runt/Venus-CBFb FRET ratio 530/480, 1 h; at 20 µM; hits give high values. In short, it runs like this:
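Measured by: fluorescence energy transfer, 422 nm excitation, 530/480 nm emission; Assay system: Cerulean-Runt domain; Medium: Tris pH 7.5 buffer with BSA; Measure: loss of energy transfer signal; Controls: 5 µM unlabeled CBFb as full-inhibition high control; Incubation: protein complex preformed 1 h, compound exposure 1 h, room temperature, dark.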
Consider `Clc1ccc(C[n+]2cc(-c3ccc(Cl)cc3)n3c2CCC3)cc1`, for which the inhibition was 0.1%.
`O=C(NCC1CCCO1)c1cc(-c2ccccc2)nc2ccccc12` (stereo not given): the inhibition is 1.5%.
As for `CCCN(CCC)S(=O)(=O)c1ccc(C(=O)N2CC3CCC(CC3)C2)cc1`, the inhibition is -0.8%.
Consider `N#CC1=C(N)Oc2c(sc3ccccc23)C1c1ccco1` (stereo not given), for which the inhibition was 15.7%.
The value for `CCn1cnc2scc(-c3ccc(C)c(C)c3)c2c1=O` was 0.4%; that for `O=C1c2ccccc2C(Nc2ccc3c(c2)OCCO3)N1Cc1ccco1` (stereo not given) was 70% (active); that for `NNC(=O)c1cccc(COCC(F)(F)C(F)F)c1` was -0.3%.
Regarding `Fc1cc(F)c2nc(Nc3nc4c(F)cccc4s3)sc2c1`, the inhibition was 0.3%.
Take `CC(=O)NNC(=O)c1csc(Cc2c(Cl)sc3ccc(Cl)cc23)n1`: the inhibition was 1.6%.
Take `Cc1noc(C)c1COC(=O)COc1ccc(-c2ccccc2)cc1`: the inhibition is -2.6%.
For `COC(=O)Cn1c(=NC(=O)c2cc(OC)c(OC)c(OC)c2)sc2cc(OC)ccc21`, the inhibition was -1.4%.
For the molecule `CCC1=C(C(=O)OC)C(c2cc(OC)ccc2OC)C(C#N)=C(N)O1` (stereo not given), the inhibition was 2%.
Regarding `O=[N+]([O-])c1ccc2c(c1)C(O)n1nc(-c3ccccc3)nc1S2` (stereo not given), the inhibition was -0.7%.
As for `Cc1ccc2nc(NCCCNC(=O)c3cnccn3)c(C#N)cc2c1`, the inhibition was 21.2%.
With `COc1ccc(C(=O)C2CCCN(C(=O)c3cnsn3)C2)c(C)c1` (stereo not given), the inhibition is -0.7%.
`COCc1cc(=O)oc2cc(NS(=O)(=O)c3ccc(C)cc3)ccc12`: the inhibition was 58.8% (active).
Regarding `O=C(Nc1ccc(S(=O)(=O)Nc2nccs2)cc1)c1cc(-c2ccncc2)nc2ccccc12`, the inhibition was -7.7%.
For the molecule `C/C(=N/OC(=O)c1c(-c2c(F)cccc2Cl)noc1C)c1cnccn1`, the inhibition was -0.3%.
In the case of `OCCN1CCN(C(=S)c2ccc(-c3ccccc3)cc2)CC1`, the inhibition was 53.6% (active).
The value for `CCOC(=O)c1ccc(NC(=O)c2nc[nH]c2C(=O)N[C@@H](CCCCNC(=O)OC(C)(C)C)C(=O)OC(C)(C)C)cc1` was -5.6%; that for `CC(C)Oc1ccc(/C=C(\NC(=O)/C=C/c2ccco2)C(=O)NCCc2nc3ccccc3[nH]2)cc1` was 89.5% (active); that for `Cc1cc(C)c(C#N)c(SCc2[nH]nc3c2C(c2ccccc2)C(C#N)=C(N)O3)n1` (stereo not given) was -1.5%.
The value for `CSC1=NC2(C)CCCCC2C12C=CC(=O)C=C2` (stereo not given) was 2.8%; that for `OC(c1nc2ccccc2[nH]1)C(O)C(O)C(O)c1nc2ccccc2[nH]1` (stereo not given) was -0.4%; that for `CCOC(=O)c1sc(=S)n(-c2cccc(OC)c2)c1N` was 34%.
For the molecule `COc1ccc(Br)c2c1C(=O)CC2`, the inhibition is -4%.
With `CCOC(=O)C1CCN(C(=O)Cn2cc(C#N)c3ccccc32)CC1` the figure was 0.6%.
With `N#Cc1c(N)n(CCOC(=O)c2ccc(Cl)cc2)c2nc3ccccc3nc12`, the inhibition was 59% (active).
For the molecule `CCOC(=O)c1c(NC(=S)Nc2ccccc2C)sc2c1CCC2`, the inhibition was 10.3%.
Take `Cc1ccsc1/C=N/NC(=O)Cc1cc(=O)[nH][nH]1`: the inhibition was -1.1%.
For the molecule `COC(=O)c1ccc(C(=O)OC)c(NC(=S)N2CCN(c3ccc(F)cc3)CC2)c1`, the inhibition is 8.1%.
With `CCOc1ccc2sc(NS(=O)(=O)c3ccc(N)cc3)nc2c1`, the inhibition is 0.7%.
On to `CSc1nc(-c2ccco2)nn1C(=O)c1ccccc1Cl`, for which the inhibition is -3.7%.
With `Cc1ccc(C(=O)Nc2cccc3ncccc23)cc1[N+](=O)[O-]`, the inhibition was -0.8%.
For `O=C(NC(c1ccccc1)c1ccccc1)N1CCN(CCO)CC1`, the inhibition is -1.2%.
Consider `COCCCn1c2nc3ccccc3nc2c2c(=O)n(Cc3ccc(Cl)cc3)c(C)nc21`, for which the inhibition was 0.1%.
With `Cc1ccc(S(=O)(=O)N(C)C)cc1NC(=O)COC(=O)C1COc2ccccc2O1` (stereo not given) the figure was -0.2%; with `CC(=O)Nc1cc2ccc(OC(C)=O)cc2oc1=O`, 86.5% (active).
In the case of `Cc1ccc(C(=O)OC(C)CN2CCOCC2)cc1` (stereo not given), the inhibition was 1.3%.
For `Cc1ccc2c(CSc3nncs3)cc(=O)oc2c1`, the inhibition is 3.7%.
As to `Cc1cccc(N2C(=O)CC(SC(N)=Nc3ccccc3)C2=O)c1` (stereo not given), the inhibition is -1.7%.
As for `COc1ccccc1C1CCN(c2ccc([N+](=O)[O-])cn2)CC1`, the inhibition is 0.4%.
In the case of `CCCc1cc(=O)[nH]c(SCc2cc(=O)oc3c(C)c(C)ccc23)n1`, the inhibition was -10.5%.
For the molecule `O=c1oc2c(CN3CCCCC3)c(O)ccc2c2c1CCCCC2`, the inhibition is 72.8% (active).
Take `N=c1oc2ccccc2cc1C(=O)N/N=C/c1ccccc1`: the inhibition is -2.3%.
With `CCCc1cc(=O)oc2c(C)c(O)c(CN3CCCCC3)cc12`, the inhibition is 84.1% (active).
Regarding `CCN(CC)S(=O)(=O)c1ccc(N2CCOCC2)c(NC(=O)C2COc3ccccc3O2)c1` (stereo not given), the inhibition was 84.6% (active).
Take `CCn1c(=N)c(S(=O)(=O)c2ccc(F)cc2)cc2c(=O)n3ccccc3nc21`: the inhibition was 10.5%.
For the molecule `Cc1cc2nc3c(=O)n(Cc4ccccc4)c(=O)[nH]c3nc2cc1N`, the inhibition was -281%.
For the molecule `CCN1/C(=C/C(=S)Nc2ccccc2)Sc2ccccc21`, the inhibition is 59.1% (active).
With `O=c1c2cc(-c3ccccc3)sc2nc2n1N=C(c1cccs1)CS2`, the inhibition is -2.4%.
For `CNC(=O)c1cc2c(ccc3ccccc32)oc1=N`, the inhibition is 108% (active).
In the case of `CCOc1ccc(C(=O)NCCCN2CCCC2=O)cc1`, the inhibition was 1%.
As to `CC1=NNC(=O)C1CCC(=O)N/N=C(\C)c1ccc(Cl)cc1` (stereo not given), the inhibition was -1.6%.
As to `CC(=O)c1sc(NC(=O)CCCOc2ccccc2C)nc1C`, the inhibition is 0.4%.
Regarding `CC(C)c1c(O)nc(SCCOc2ccc(Cl)cc2)[nH]c1=O`, the inhibition was 0.6%.
Take `NC(=O)c1c(NC(=O)CSc2nc(N)cc(=O)[nH]2)sc2c1CCCC2`: the inhibition is 0.4%.
For the molecule `CCCN1C2=C(C(=O)CCC2)C(c2ccc(O)c(Br)c2)C2=C1CCCC2=O`, the inhibition is 53.1% (active).
As to `NNC(=O)c1oc2nc(-c3ccccc3)cc(-c3ccco3)c2c1N`, the inhibition was -57.1%.
Regarding `Cn1nc(C(F)(F)F)c(-c2ccc(F)cc2)c1NC(=O)CSCC(=O)O`, the inhibition was 3.4%.
The value for `Cc1ccc(-n2c(N)c(C(=O)N3CCOCC3)sc2=S)c(C)c1` was 40.6%; that for `Cc1ccc(-n2cc3ccc([N+](=O)[O-])cc3n2)cc1` was -12.8%.
For the molecule `CCN(CC)S(=O)(=O)c1ccc(N2CCOCC2)c(C(=O)O)c1`, the inhibition was 1%.
The value for `O=C(Nc1cccc2ncccc12)C(Cl)(Cl)Cl` was -0.7%; that for `CCC(C)(C)NC(=O)C(c1ccc(O)cc1)N(C(=O)Cn1nnc2ccccc21)c1ccc(NC(C)=O)cc1` (stereo not given) was 0.4%.
For `CCOc1ccc(/C=N/NC(=O)CSc2ccccn2)cc1O`, the inhibition was 2.9%.
Consider `O=C(CSc1ccc(-c2ccco2)nn1)NCc1ccc2c(c1)OCO2`, for which the inhibition was 16.4%.
Take `Fc1cccc(Cl)c1CSc1ccc(-c2ccco2)nn1`: the inhibition was 40.3%.
With `COC(=O)c1cc(NC(=O)c2ccco2)ccc1N1CCOCC1`, the inhibition is 0.9%.
`CCOC(=O)Cc1csc(SCc2cc(=O)oc3cc(O)ccc23)n1`: the inhibition was 77.8% (active).
As for `CC(=O)Oc1ccc2c(C)c(CC(C)O)c(=O)oc2c1` (stereo not given), the inhibition was 52.3% (active).
In the case of `COCCCn1c(CCC(=O)O)ccc1-c1ccc(F)cc1`, the inhibition was 3.3%.
In the case of `Cc1cc(C)n(CC(C)NCc2c(C(=O)N3CCOCC3)nc3c(C)cccn23)n1` (stereo not given), the inhibition was 0.6%.
The value for `NC(=O)c1c(Nc2nc3c(F)cccc3s2)sc2c1CCCC2` was 117% (active).
Consider `O=C(NNc1cc(Cl)cc(Cl)c1)c1c(F)cccc1Cl`, for which the inhibition was 0.6%.
For `Oc1c(Br)cc(/C=N/NC(=S)NCC2CCCO2)cc1Br` (stereo not given), the inhibition is 0.6%.
Turning to `COc1ccc2oc(=O)c(C(=O)O)cc2c1`, the inhibition was 3.3%.
Turning to `COc1ccc2cc1Oc1ccc(cc1)C[C@H]1c3cc(c(OC)cc3CCN1C)Oc1c(O)c(OC)cc3c1[C@H](C2)N(C)CC3`, the inhibition is 1.7%.
Take `COc1cccc(CC(=O)Nc2ccc(-c3csc(C)n3)cc2)c1`: the inhibition was -1.8%.
The value for `CCCCN1C(=O)/C(=C/C=C2/C=Cc3ccccc3N2CC)SC1=S` was 27.9%; that for `Cc1cccn2c(=O)c3cc(C#N)c(=O)n(CCCN4CCOCC4)c3nc12` was 92.6% (active).
With `COc1ccc(CNC(=O)C(Cc2ccccc2)n2cccc2)cc1` (stereo not given), the inhibition was 1.1%.
As for `O=C(Oc1ccccc1)Oc1ccc2c(c1)oc(=O)c1ccccc12`, the inhibition was -1%.
Turning to `CCN1C(=O)/C(=C\N2CCN(c3ccccc3)CC2)SC1=S`, the inhibition is -0.2%.
On to `CC(C)=C(NC(=O)c1ccco1)C(=O)NCCc1nc2ccccc2[nH]1`, for which the inhibition is 1.2%.
As for `O=C(CN1CCN(S(=O)(=O)/C=C/c2ccccc2)CC1)Nc1ccc(N2CCOCC2)cc1`, the inhibition was 0.6%.
In the case of `COc1cccc(Nc2nc(N)c([N+](=O)[O-])c(NCc3ccco3)n2)c1`, the inhibition was 0.2%.
`Cc1cc(C)c2c3c(sc2n1)C(c1ccccc1)C(C#N)=C(N)O3` (stereo not given): the inhibition is 66.6% (active).
The value for `CCn1c(SCC(=O)N/N=C/c2ccncc2)nc2ccccc21` was -0.7%; that for `CC(C)(C)OC(=O)c1c(N)n(CCCN2CCCC2=O)c2nc3ccccc3nc12` was 68.7% (active).
The value for `O=C(NCc1ccco1)c1cccn2c(=O)c3c4c(sc3nc12)CCCC4` was 12.3%; that for `COc1ccc(/C=N/NS(=O)(=O)c2ccc(NC(C)=O)cc2)cc1` was 0.8%.
In the case of `COc1ccc2[nH]c(=S)cc(C)c2c1`, the inhibition was 30.9%.
Take `O=C1CCCCC1C(=O)c1ccccc1` (stereo not given): the inhibition is 1.7%.
As for `CCCCN(CCCC)CC(O)Cn1c2ccccc2c(=O)c2ccccc21` (stereo not given), the inhibition is 80.3% (active).

Broadly, the inhibition is the change of the read-out against control, counted positive when it falls.
